The subject of one experiment is Plasmodium falciparum. Description: Antiplasmodial activity against Plasmodium falciparum NF54 infected in human erythrocytes assessed as growth inhibition by [3H]hypoxanthine incorporation assay. The experiment is classed as functional, organism-based.
Another experiment addresses T1, HSP90 (Plasmodium falciparum 3D7, UniProt Q8IL32).
T1 sequence (Q8IL32 whole entry): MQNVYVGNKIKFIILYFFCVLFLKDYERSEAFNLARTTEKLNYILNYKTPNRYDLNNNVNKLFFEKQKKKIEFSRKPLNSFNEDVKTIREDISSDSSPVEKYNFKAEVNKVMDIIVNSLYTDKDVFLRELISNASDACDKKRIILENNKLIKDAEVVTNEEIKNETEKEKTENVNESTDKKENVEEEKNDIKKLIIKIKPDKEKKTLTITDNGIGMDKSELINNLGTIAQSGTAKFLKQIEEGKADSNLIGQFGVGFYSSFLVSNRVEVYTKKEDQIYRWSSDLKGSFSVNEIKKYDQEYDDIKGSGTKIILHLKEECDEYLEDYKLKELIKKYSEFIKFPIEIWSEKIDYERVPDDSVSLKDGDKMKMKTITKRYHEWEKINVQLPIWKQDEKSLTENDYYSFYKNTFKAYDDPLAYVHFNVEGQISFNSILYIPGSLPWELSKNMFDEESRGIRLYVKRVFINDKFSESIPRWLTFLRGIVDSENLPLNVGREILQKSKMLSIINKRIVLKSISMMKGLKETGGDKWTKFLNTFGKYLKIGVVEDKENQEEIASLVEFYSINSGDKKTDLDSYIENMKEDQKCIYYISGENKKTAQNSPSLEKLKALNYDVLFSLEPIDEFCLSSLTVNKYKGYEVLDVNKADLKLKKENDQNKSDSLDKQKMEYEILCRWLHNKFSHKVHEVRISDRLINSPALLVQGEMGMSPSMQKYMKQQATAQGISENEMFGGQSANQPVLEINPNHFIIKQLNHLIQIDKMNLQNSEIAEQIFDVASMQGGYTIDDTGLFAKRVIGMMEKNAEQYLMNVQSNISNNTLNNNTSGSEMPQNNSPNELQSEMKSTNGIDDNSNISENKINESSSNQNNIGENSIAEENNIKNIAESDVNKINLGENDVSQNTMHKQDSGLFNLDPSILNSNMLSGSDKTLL
Description: Binding affinity to N-terminal FLAG-tagged Plasmodium falciparum recombinant HSP90 (1 to 223) expressed in Escherichia coli BL21(DE3) by microscale thermophoresis assay. The method in brief: (§1)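 Recombinant Pf Hsp90 proteins were expressed in E. coli BL21 DE3 pLysS in LB, induced with 0.5 mM IPTG for 18 h at 20 °C. They were purified by His-affinity then size exclusion, keeping the 33 kDa fractions. Ligand was titrated in 1:1 dilutions against 100 nM protein with 5% DMSO. MST was run at 40% LED and 40% MST power.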
For orientation: Microscale thermophoresis detects binding through changes in fluorescence in a small temperature gradient.

Experiment [1] can be described thus: Ratio of IC50 for rat L6 cells to IC50 for Plasmodium falciparum NF54. The gist of the method:
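Ratio of two IC50s. P. falciparum NF54 was grown in human erythrocytes (Trager–Jensen) for a 72 h assay window, with growth read as [3H]hypoxanthine incorporation. Cytotoxicity was measured in rat skeletal myoblast L6 cells.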

The test system of a further experiment is L6. In words: Cytotoxicity against rat L6 cells after 72 hrs by Alamar Blue assay. The experiment is classed as cell-based.
The test system of experiment [2] is Heat-shock protein (Plasmodium falciparum), Q25869 [K313Q]. Description: Inhibition of Plasmodium falciparum HSP90 K313Q mutant expressed in yeast assessed as growth inhibition of host at 100 uM after 72 hrs.
Experiment [3] is described as follows: Inhibition of Plasmodium falciparum HSP90 ISG-LGA mutant expressed in yeast assessed as growth inhibition of host after 72 hrs. The method in brief: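 Host was an isogenic S. cerevisiae strain derived from DP533 (Δhsc82 Δhsp82 pdr5), carrying Flag-tagged PfHsp90 ISG-LGA/K313Q from a low-copy plasmid as its only Hsp90. Cultures were diluted to OD600 0.1 in minimal medium with 2% DMSO. OD600 was read every 30 min for 72 h. Growth % was maximal growth-curve slope relative to solvent-only; IC50 from triplicate dose-response.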

The nature of experiment [4]: Binding affinity to N-terminal FLAG-tagged Plasmodium falciparum recombinant HSP90 R98K mutant expressed in Escherichia coli BL21(DE3) by microscale thermophoresis assay. The method in brief: as §1
Experiment [5] is described as follows: Binding affinity to N-terminal FLAG-tagged Plasmodium falciparum recombinant HSP90 ISG-LGA mutant expressed in Escherichia coli BL21(DE3) by microscale thermophoresis assay. The gist of the method:
as §1

The source made the active and inactive calls. No cut-off for these calls is given here.

Results on six compounds are retold here after ChEMBL document CHEMBL3232740, “Differences in conformational dynamics between Plasmodium falciparum and human Hsp90 orthologues enable the structure-based discovery of pathogen-selective inhibitors” (J Med Chem, 2014).

Sequence of Heat-shock protein (Plasmodium falciparum), Q25869 [K313Q] (Q25869 whole entry K313Q): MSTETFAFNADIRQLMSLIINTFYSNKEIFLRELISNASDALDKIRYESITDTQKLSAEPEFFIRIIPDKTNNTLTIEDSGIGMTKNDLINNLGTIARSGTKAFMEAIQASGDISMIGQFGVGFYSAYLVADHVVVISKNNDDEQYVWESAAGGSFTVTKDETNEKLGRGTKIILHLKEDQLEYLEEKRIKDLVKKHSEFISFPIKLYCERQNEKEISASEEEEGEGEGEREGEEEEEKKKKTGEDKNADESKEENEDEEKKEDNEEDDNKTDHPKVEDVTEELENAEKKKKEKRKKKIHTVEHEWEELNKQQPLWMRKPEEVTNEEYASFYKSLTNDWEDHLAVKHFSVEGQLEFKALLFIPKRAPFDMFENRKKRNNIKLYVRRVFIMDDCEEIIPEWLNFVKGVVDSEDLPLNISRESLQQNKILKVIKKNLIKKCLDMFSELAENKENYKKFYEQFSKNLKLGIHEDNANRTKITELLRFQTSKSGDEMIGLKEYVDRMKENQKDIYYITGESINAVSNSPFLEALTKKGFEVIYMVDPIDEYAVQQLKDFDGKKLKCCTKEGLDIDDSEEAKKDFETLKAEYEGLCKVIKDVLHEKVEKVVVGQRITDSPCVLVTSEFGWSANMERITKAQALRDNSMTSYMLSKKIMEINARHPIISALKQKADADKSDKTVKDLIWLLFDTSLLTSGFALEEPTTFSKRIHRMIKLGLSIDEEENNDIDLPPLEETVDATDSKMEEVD

In general, IC50 refers to the concentration at which inhibition is half-maximal. Usually Kd stands for the equilibrium constant for the complex coming apart. Consider `COCC(=O)Nc1c(C(=O)OC)n(CCC(C)C)c2ncc(NC3CCCCCCC3)cc12`, for which the half-maximal inhibitory concentration (IC50) is 5.02 µM in the experiment with Plasmodium falciparum (Plasmodium falciparum, NF54) and 56 µM in the experiment with L6 (Rattus norvegicus, L6, 72 h). Moreover, on HSP90, the Kd came out at 25.4 µM. In addition, the “Ratio IC50” value in experiment [1] was above 10.

On to `COCC(=O)Nc1c(C(=O)OC)n(CCC(C)C)c2ncc(NC(C)C)cc12`, for which the 50% inhibitory concentration (IC50) came out at 13.8 µM in the experiment on Plasmodium falciparum (Plasmodium falciparum, NF54) and 56 µM in the experiment with L6 (Rattus norvegicus, L6, 72 h). Moreover, the Kd on HSP90 stood at 175 µM. The Ratio IC50 in experiment [1] came to 4.

Take `COCCn1c(C(=O)OC)c(NC(=O)Cc2ccccc2)c2cc(NC3CCCCCCC3)cnc21`: in experiment [2], the inhibition result was “Active”.

As for `COCC(=O)Nc1c(C(=O)OC)n(CCC(C)C)c2ncc(NC(C)CCC=C(C)C)cc12` (racemic), the half-maximal inhibitory concentration (IC50) in the experiment on Plasmodium falciparum (Plasmodium falciparum, NF54) amounted to 5.75 µM; in experiment [3] it was 61.2 µM; in the experiment on L6 (Rattus norvegicus, L6, 72 h) it was 63 µM. Moreover, the figures for the Kd (in experiment [4]; at HSP90) were 16.5 µM and 14.1 µM, respectively. In experiment [1], the “Ratio IC50” value is recorded as above 10.

Take `COCC(=O)Nc1c(C(=O)OC)n(C)c2ncc(NC(C)CCC=C(C)C)cc12` (racemic): the Kd on HSP90 is 115 µM.

As for `COC1=C2C[C@@H](C)C[C@H](OC)[C@H](O)[C@@H](C)/C=C(\C)[C@H](OC(N)=O)[C@@H](OC)/C=C\C=C(/C)C(=O)NC(=CC1=O)C2=O` [GELDANAMYCIN], the half-inhibitory concentration (IC50) in the experiment with Plasmodium falciparum came out at 0.148 µM; in the experiment with L6 (l6), 6 µM. Further, the Kd in experiment [5] is 0.103 µM.
